The test system of one test is MCF7. Description: Antiproliferative activity against human MCF7 cells after 48 hrs by MTT assay. In kind it is functional, cell-based. Conditions: MCF7, 48 h. On the technique in general: Tetrazolium dyes change colour on reduction, which living cells bring about.
The target of test [1] is Vascular endothelial growth factor receptor 2 (Homo sapiens, UniProt P35968). Description: Inhibition of VEGFR2 (unknown origin) preincubated for 5 mins followed by addition of ATP/gastrin precursor(Tyr87) biotinylated peptide cocktail incubated for 30 mins by ELISA. Summed up:
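The kit enzyme, 100 ng VEGFR-2 in reaction cocktail, was preincubated with compound dilutions for 5 min at room temperature. The 30 min reaction ran at room temperature and was stopped with EDTA (50 mM, pH 8). Biotinylated peptide was captured on streptavidin wells for 60 min. Phospho-Tyr was detected with anti-pTyr-100 mAb, then HRP anti-mouse IgG, then TMB, read at 450 nm.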
For orientation: In an ELISA, binding on a coated surface is turned into a signal by an enzyme label.

Another test concerns the target Histone deacetylase. Description: Inhibition of HDAC in human HeLa cell nuclear extracts preincubated for 15 mins followed by addition of Fluor de Lys as substrate for 1 hr by fluorometric assay. In kind it is cell-based.
Test [2] has as its target T1, Protein deacetylase HDAC6 (Homo sapiens, UniProt Q9UBN7).
T1 sequence (Q9UBN7 whole entry): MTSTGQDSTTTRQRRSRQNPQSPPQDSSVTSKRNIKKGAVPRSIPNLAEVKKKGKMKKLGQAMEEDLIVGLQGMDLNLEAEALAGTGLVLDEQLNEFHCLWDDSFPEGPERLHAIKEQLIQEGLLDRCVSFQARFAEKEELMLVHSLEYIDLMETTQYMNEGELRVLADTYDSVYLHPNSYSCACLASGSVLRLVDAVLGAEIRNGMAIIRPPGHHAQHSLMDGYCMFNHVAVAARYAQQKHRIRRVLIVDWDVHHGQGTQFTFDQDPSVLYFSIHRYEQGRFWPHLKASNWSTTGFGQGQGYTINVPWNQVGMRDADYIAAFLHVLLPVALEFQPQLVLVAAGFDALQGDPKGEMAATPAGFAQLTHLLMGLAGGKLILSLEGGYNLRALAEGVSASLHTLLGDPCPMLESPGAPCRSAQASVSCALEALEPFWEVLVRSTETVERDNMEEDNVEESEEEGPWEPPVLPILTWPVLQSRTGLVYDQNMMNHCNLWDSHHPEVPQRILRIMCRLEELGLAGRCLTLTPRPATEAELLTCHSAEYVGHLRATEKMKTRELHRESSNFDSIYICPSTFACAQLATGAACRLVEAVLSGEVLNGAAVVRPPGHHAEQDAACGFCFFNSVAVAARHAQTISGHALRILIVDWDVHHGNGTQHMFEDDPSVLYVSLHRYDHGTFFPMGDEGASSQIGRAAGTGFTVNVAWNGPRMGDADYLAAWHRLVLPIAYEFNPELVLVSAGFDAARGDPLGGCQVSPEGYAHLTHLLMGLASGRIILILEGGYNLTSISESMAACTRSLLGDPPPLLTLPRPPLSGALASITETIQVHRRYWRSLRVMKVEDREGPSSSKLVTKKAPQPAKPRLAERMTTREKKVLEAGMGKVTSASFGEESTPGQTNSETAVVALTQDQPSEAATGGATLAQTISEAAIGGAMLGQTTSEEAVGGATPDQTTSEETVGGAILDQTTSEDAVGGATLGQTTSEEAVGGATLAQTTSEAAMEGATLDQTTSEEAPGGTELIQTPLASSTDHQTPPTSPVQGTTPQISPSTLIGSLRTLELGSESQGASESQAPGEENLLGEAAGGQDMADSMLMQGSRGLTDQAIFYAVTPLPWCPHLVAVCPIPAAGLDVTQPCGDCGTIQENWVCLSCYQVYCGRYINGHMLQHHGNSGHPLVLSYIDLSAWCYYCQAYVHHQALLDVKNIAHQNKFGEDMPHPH
As to the kind of experiment: Inhibition of HDAC6 (unknown origin) preincubated for 15 mins followed by addition of Fluor de Lys as substrate for 1 hr by fluorometric assay. Summed up:
(§1)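 Each isolated HDAC isoform was incubated with compound at a range of concentrations for 15 min at room temperature. The reaction was then started with Fluor de Lys substrate and run for 1 h at room temperature. Developer was added to stop it. Fluorescence was read at excitation 355 nm and emission 460 nm. The assay was run three independent times.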

A further test addresses T2, Histone deacetylase 8 (Homo sapiens, UniProt Q9BY41).
T2 sequence (Q9BY41 whole entry): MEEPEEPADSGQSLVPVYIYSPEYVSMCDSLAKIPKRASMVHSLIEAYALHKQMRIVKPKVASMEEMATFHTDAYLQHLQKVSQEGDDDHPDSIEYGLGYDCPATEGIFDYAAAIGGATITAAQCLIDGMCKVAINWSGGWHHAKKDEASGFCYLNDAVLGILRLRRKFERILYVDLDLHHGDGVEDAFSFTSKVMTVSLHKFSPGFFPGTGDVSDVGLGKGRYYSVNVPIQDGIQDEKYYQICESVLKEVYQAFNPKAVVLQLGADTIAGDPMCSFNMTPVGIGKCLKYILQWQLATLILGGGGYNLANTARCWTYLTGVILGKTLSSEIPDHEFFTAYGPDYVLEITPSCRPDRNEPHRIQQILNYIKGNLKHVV
As to the kind of experiment: Inhibition of HDAC8 (unknown origin) preincubated for 15 mins followed by addition of Fluor de Lys as substrate for 1 hr by fluorometric assay. Summed up: as §1

The target of another test is Histone deacetylase 2 (Homo sapiens, UniProt Q92769). Description: Inhibition of HDAC2 (unknown origin) preincubated for 15 mins followed by addition of Fluor de Lys as substrate for 1 hr by fluorometric assay. Put shortly:
as §1

For a further test, the target named is Histone deacetylase 1 (Homo sapiens, UniProt Q13547). As to the kind of experiment: Inhibition of HDAC1 (unknown origin) preincubated for 15 mins followed by addition of Fluor de Lys as substrate for 1 hr by fluorometric assay. Summed up: as §1
Sequence of Histone deacetylase 1 (Q13547 whole entry): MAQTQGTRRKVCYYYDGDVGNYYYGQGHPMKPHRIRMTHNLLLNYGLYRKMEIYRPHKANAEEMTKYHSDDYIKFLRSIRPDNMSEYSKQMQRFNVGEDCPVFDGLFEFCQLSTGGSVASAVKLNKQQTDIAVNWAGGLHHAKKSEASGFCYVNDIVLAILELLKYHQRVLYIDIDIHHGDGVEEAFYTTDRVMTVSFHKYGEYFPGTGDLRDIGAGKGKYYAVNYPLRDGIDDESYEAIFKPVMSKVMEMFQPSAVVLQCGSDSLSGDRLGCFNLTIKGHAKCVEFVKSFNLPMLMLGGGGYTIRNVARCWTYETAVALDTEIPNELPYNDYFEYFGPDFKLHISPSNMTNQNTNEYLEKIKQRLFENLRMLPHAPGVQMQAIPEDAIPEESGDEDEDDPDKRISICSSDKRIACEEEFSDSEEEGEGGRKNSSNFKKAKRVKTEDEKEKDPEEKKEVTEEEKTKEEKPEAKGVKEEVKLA

pIC50: −log10 of the molar value. A value given as a limit tells only on which side of the number the result lay.

Sequence of Vascular endothelial growth factor receptor 2 (P35968 whole entry): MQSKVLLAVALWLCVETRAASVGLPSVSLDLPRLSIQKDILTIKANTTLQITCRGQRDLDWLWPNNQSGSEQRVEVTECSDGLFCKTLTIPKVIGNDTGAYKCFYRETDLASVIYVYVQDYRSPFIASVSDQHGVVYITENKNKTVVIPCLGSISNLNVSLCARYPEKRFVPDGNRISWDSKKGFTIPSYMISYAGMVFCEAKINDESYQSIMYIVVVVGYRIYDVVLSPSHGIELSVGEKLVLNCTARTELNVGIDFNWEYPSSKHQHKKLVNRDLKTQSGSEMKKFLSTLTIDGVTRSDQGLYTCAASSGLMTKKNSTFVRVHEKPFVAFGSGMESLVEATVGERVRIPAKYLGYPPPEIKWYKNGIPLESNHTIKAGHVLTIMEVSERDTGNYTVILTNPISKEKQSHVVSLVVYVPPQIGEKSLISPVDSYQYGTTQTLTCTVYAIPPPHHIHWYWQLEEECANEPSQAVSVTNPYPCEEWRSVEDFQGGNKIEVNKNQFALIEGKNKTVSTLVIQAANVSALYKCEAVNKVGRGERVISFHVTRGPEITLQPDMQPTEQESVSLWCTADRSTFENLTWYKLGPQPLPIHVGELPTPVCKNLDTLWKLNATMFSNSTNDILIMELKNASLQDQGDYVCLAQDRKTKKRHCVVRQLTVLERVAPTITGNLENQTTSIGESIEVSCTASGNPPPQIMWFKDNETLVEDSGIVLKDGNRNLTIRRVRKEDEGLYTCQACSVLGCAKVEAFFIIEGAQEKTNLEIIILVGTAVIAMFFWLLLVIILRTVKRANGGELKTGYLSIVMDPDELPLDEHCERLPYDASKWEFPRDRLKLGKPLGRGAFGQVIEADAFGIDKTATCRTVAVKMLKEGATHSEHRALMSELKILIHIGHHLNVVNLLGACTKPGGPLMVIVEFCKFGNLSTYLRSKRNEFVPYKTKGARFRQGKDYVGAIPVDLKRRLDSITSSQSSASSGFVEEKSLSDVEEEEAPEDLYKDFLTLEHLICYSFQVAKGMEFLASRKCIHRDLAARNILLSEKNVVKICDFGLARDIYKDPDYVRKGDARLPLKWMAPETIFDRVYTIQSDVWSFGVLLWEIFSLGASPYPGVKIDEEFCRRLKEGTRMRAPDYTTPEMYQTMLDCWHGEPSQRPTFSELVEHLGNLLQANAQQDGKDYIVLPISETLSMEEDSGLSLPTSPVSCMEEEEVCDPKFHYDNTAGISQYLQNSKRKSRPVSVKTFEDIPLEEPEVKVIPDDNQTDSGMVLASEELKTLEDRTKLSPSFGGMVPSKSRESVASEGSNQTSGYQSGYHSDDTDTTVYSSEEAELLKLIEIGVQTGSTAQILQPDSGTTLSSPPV
Sequence of Histone deacetylase 2 (Q92769 whole entry): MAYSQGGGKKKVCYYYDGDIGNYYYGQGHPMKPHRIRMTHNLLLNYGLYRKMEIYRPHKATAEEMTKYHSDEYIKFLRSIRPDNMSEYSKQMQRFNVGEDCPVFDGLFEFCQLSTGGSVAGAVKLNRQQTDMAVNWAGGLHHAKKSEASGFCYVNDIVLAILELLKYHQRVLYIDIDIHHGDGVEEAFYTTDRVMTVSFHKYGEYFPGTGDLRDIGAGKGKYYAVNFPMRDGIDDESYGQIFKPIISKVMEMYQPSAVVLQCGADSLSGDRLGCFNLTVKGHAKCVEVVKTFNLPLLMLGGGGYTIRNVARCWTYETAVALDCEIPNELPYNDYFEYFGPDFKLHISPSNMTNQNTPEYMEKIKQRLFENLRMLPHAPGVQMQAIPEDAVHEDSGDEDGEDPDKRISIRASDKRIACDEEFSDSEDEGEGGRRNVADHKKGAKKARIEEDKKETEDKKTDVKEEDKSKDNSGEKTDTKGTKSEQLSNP

A word on the pIC50: it is the negative decadic logarithm of the IC50, by convention in mol/L. For orientation: IC50 means the concentration needed to halve the response being measured. A higher IC50 goes with lower potency. As to `COc1cc2ncnc(Nc3ccc(Cl)cc3)c2cc1OCCCC(=O)NO`, the pIC50 in the test with MCF7 was 4.07; in test [1], 6.74. Moreover, the IC50 on Histone deacetylase is on record as 698 nM.
For `COc1cc2ncnc(Nc3ccc(F)cc3)c2cc1OCCCCCCC(=O)NO`, in that order: 5.62, 6.57 and 8.5 nM.
Take `COc1cc2ncnc(Nc3ccc(Cl)cc3)c2cc1OCCCCC(=O)NO`: the pIC50 is 4.21 in the test on MCF7 and 6.66 in test [1]. Besides, on Histone deacetylase, the IC50 is on record as 132 nM.
The matching figures for `COc1cc2ncnc(Nc3ccc(Br)cc3)c2cc1OCCCCCC(=O)NO`: 5.46, 6.82 and 12 nM.
The matching figures for `COc1cc2ncnc(Nc3ccccc3Br)c2cc1OCCCCCC(=O)NO`: 4.77, under 5.00 and 31 nM.
For `COc1cc2ncnc(Nc3ccc(Cl)cc3)c2cc1OCCCCCCC(=O)NO`, the pIC50 was 5.77 in the test with MCF7 and 6.67 in test [1]. The same compound returned a half-inhibitory concentration (IC50) at Histone deacetylase of 3.2 nM.
The matching figures for `COc1cc2ncnc(Nc3ccccc3F)c2cc1OCCCCC(=O)NO`: under 4.00, 6.08 and 554 nM.
The matching figures for `COc1cc2ncnc(Nc3ccc(Br)cc3)c2cc1OCCCCC(=O)NO`: 4.44, 7.23 and 68 nM.
With `COc1cc2ncnc(Nc3ccc(F)cc3)c2cc1OCCCCC(=O)NO`, the pIC50 in the test with MCF7 is 4.13; in test [1], 6.34. The compound further had a half-inhibitory concentration (IC50) against Histone deacetylase of 139 nM.
For `COc1cc2ncnc(Nc3ccccc3F)c2cc1OCCCCCC(=O)NO`, in that order: 4.08, 6.04 and 145 nM.
For `COc1cc2ncnc(Nc3ccccc3Cl)c2cc1OCCCCCC(=O)NO`, in that order: 4.82, 6.16 and 29 nM.
Consider `COc1cc2ncnc(Nc3ccc(Br)cc3)c2cc1OCCCCCCC(=O)NO`, for which the pIC50 in the test with MCF7 was 6.07; in test [2] it was 7.79; in test [1], 7.13; at Histone deacetylase 8, 8.34; against Histone deacetylase 2, 8.48; at Histone deacetylase 1 it was 8.74. For the same compound, the IC50 against Histone deacetylase was found to be 2.2 nM.
With `COc1cc2ncnc(Nc3ccc(Br)cc3)c2cc1OCCCC(=O)NO`, the pIC50 was 4.28 with MCF7 and 7.01 in test [1]. Besides, on Histone deacetylase, the IC50 was found to be 545 nM.
The matching figures for `COc1cc2ncnc(Nc3ccc(Cl)cc3)c2cc1OCCCCCC(=O)NO`: 5.40, 6.50 and 11 nM.
For `COc1cc2ncnc(Nc3ccccc3Cl)c2cc1OCCCC(=O)NO`, in that order: under 4.00, 6.07 and 1255 nM.
The matching figures for `COc1cc2ncnc(Nc3ccccc3Cl)c2cc1OCCCCCCC(=O)NO`: 5.11, 6.44 and 18 nM.
For `COc1cc2ncnc(Nc3ccccc3F)c2cc1OCCCCCCC(=O)NO`, the results for the pIC50 (in the test on MCF7; in test [1]) were 4.82 and 6.12, respectively. Besides, on Histone deacetylase, the IC50 worked out at 32 nM.
In turn, `COc1cc2ncnc(Nc3ccccc3Br)c2cc1OCCCC(=O)NO` registered an IC50 against Histone deacetylase of 840 nM.
`COc1cc2ncnc(Nc3ccc(F)cc3)c2cc1OCCCCCC(=O)NO`: the pIC50 in the test with MCF7 was 4.74; in test [1] it was 6.28. Moreover, the IC50 against Histone deacetylase amounted to 29 nM.
Consider `COc1cc2ncnc(Nc3ccccc3Br)c2cc1OCCCCCCC(=O)NO`, for which the figures for the pIC50 (with MCF7; in test [1]) were 5.59 and under 5.00, respectively. The compound also came in with a half-maximal inhibitory concentration (IC50) against Histone deacetylase of 8.8 nM.
For `COc1cc2ncnc(Nc3ccc(F)cc3)c2cc1OCCCC(=O)NO`, in that order: under 4.00, 6.42 and 1340 nM.
For the compound `COc1cc2ncnc(Nc3ccccc3Cl)c2cc1OCCCCC(=O)NO`, the negative-log IC50 (pIC50) in the test on MCF7 was 4.11; in test [1], 6.08. This compound showed an IC50 against Histone deacetylase of 128 nM.
For the compound `COc1cc2ncnc(Nc3ccccc3Br)c2cc1OCCCCC(=O)NO`, the pIC50 in the test on MCF7 is 4.48; in test [1], under 5.00. Besides, the IC50 against Histone deacetylase came to 74 nM.
For `COc1cc2ncnc(Nc3ccccc3F)c2cc1OCCCC(=O)NO`, in that order: under 4.00, 6.06 and 673 nM.
In test [1], `O=C(CCCCCCC(=O)Nc1ccccc1)NO` [VORINOSTAT] had a pIC50 of under 5.00.

These data come from ChEMBL document CHEMBL3758114, “Design, synthesis and biological evaluation of N-phenylquinazolin-4-amine hybrids as dual inhibitors of VEGFR-2 and HDAC” (Eur J Med Chem, 2016).
